# XBP1 UPR activ: activators of adaptive arm of unfolded protein response (XBP1); CHO-XBP1 luciferase reporter, IRE1-XBP1 UPR activation, luminescence; percent of tunicamycin response, DMSO as zero; activation, % at 20 µM; hit rate 0.33% among 330,000;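 active = versus positive control, 20 µM dose yields 30% or more activation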;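 note: 100% = tunicamycin at 10 µg/mL and 0% = DMSO only wells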
#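 incubation = overnight seeding at 37 °C, 6 h compound treatment at 37 °C | assay system = CHO-XBP1 cells stably carrying IRE1-XBP1-driven luciferase reporter | input = 1000 cells per well | detection = luciferase luminescence | dosing = single point, 20 µM final compound, 1% DMSO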
# tim10-1 inh: tim10-1 yeast growth inhibition. S. cerevisiae tim10-1 ts strain growth, BacTiter-Glo, 24 h. inhibition, % at 20 µM. hit rate 2.2% among 330,000. AID 463190;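 active = inhibition of at least 40%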;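 note: mutant grown at 25 °C; 0% = DMSO wells with yeast and 100% = wells holding no yeast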
# CHOP UPR activ: apoptotic UPR (CHOP) activation | CHO-CHOP luciferase reporter, luminescence; percent of tunicamycin response over DMSO baseline | activation, % at 10 µM | hit rate 0.34% among 330,000;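 active = at 10 µM dose, activation of 40% or more, normalized to positive control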;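 note: 100% = tunicamycin at 10 µg/mL and 0% = DMSO alone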
#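 Dosing – one dose, 10 µM in 0.5% DMSO · System – CHO-CHOP cells, stable luciferase reporter of PERK-eIF2a-CHOP signalling · Input – 500 cells/well · Control set – tunicamycin 10 µg/mL final as positive, DMSO-only wells as negative · Timing – 6 h compound treatment, 37 °C · Measure – % activation vs tunicamycin · Technique – luminescence read with Steady-Glo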
# TIM10 inh: inhibits growth of TIM10 yeast strain | AID 463195 | S. cerevisiae TIM10 strain growth, BacTiter-Glo luminescence, 24 h | inhibition, % at 10 µM | hit rate 1.4% among 330,000;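 active = inhibition of 40% or more at the single tested concentration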;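 note: wild-type TIM10 isogenic control strain grown at permissive 25 °C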
# tim23-1 inh: inhibits growth of tim23-1 mutant yeast; inhibition, % at 20 µM; AID 463212; S. cerevisiae tim23-1 growth, BacTiter-Glo luminescence, 24 h; hit rate 1.3% among 330,000;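 active = growth inhibition of the mutant yeast at or above 50%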;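 note: temperature-sensitive mutant grown at 25 °C; plate controls were DMSO-treated mutant yeast for no effect and medium wells lacking yeast for full effect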
# tim10-1 confirm: confirmation of tim10-1 mutant yeast growth inhibitors. hit rate 56% among 7,400. S. cerevisiae tim10-1 ts strain growth, BacTiter-Glo, 24 h. inhibition, % at 20 µM. AID 463213. shares compounds with tim10-1 inh;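 active = inhibition of yeast growth at or above a set limit in either of two repeat tests at 20 µM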;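 note: tim10-1 mutant grown at permissive 25 °C to find synthetic lethal compounds; 0% = DMSO yeast wells and 100% = medium wells without yeast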
# Numbers without * were called inactive; nt = no result given. This is a sample that favours compounds with a hit; in the whole collection about 3.9% have one here.
SMILES,XBP1 UPR activ,tim10-1 inh,CHOP UPR activ,TIM10 inh,tim23-1 inh,tim10-1 confirm
CCOc1ccccc1OCCCC(=O)N1CCN(S(=O)(=O)c2ccc(C)cc2)CC1,-2,41*,-1,11,23,16
Cn1c(=O)n(C)c2cc([N+](=O)[O-])c(N3CCN(C(=O)c4cccc(Cl)c4)CC3)cc21,-3,41*,1,26,27,22
Cc1c(C(=O)N2CCN(c3ccc(C(F)(F)F)cn3)CC2)oc2ccccc12,-1,41*,1,26,33,37*
Cc1ccc(Sc2ncccc2C(=O)NCC(c2ccc(F)cc2)N2CCOCC2)cc1C (stereo not drawn),-1,24,2,7,33,nt
Cc1ccc(C)c(NC(=O)c2nc(-c3ccccc3)n(-c3ccccc3)n2)c1,0,43*,0,29,43,28
Cc1ccc(C)c(NC(=O)c2cc(-c3ccccc3)nn2-c2ccccc2)c1,-4,28,-1,28,18,nt
O=C(CSc1ccc(S(=O)(=O)N2CCCCC2)cn1)Nc1ccccc1Br,-1,21,0,3,21,nt
Cn1c(=O)c2c(nc(Oc3ccc(-c4ccccc4)cc3)n2C)n(C)c1=O,-4,40*,-1,19,14,5
CC(C)n1ncc(N2CCOCC2)c(Cl)c1=O,0,17,-1,9,13,nt
O=S(=O)(c1cccc(COc2c(Cl)cccc2Cl)c1)N1CCOCC1,-1,40*,-1,0,30,15
CN(C)CCCNc1ncnc2c1c(-c1ccccc1)cn2-c1ccccc1,1,1,0,4,5,nt
O=C(COc1ccc(S(=O)(=O)N2CCOCC2)cc1)NCCN1CCOCC1,-5,-10,2,-2,1,nt
Cc1ccc(S(=O)(=O)N2CC(C)C(=O)CC2C)cc1 (stereo not drawn),1,15,1,14,4,nt
CCOC(=O)C1CCCN(C2=NC(=O)/C(=C/c3ccc(O)c(OCC)c3)S2)C1 (stereo not drawn),-1,46*,0,28,40,26
Cc1nn(Cc2ccc(Cl)cc2Cl)c(C)c1NC(=O)CCl,0,30,4,23,14,nt
CC(=O)c1ccc(NC(=O)/C(=C\c2ccc(F)cc2)NC(=O)c2ccco2)cc1,-1,-4,1,14,13,nt
O=C(CCNS(=O)(=O)c1ccccc1)N1CCC(Cc2ccccc2)CC1,-3,5,0,-54,27,nt
CCc1ccc(C(=O)c2oc3nc(C)cc(C)c3c2N)cc1,5,45*,4,27,29,33*
O=C(Nc1ccc(Br)cc1Br)c1cccc2c1C(=O)N(C1CCCCC1)C2,4,42*,8,2,33,9
O=C(Nc1ccc(F)c(F)c1)C1CCN(S(=O)(=O)c2cccs2)CC1,-3,6,0,19,21,nt
CCCN(CC1CC1)C(=O)COC(=O)c1oc2c(F)cccc2c1C,-1,34,-1,10,33,nt
CCOC(=O)c1c(N2C(=O)C3CC(C)=C(C)CC3C2=O)sc(C)c1C (stereo not drawn),-2,40*,-1,12,40,11
CCCCOc1cccc(-c2cc(C(=O)NNC(=S)NCC)c3ccccc3n2)c1,1,41*,3,18,11,37*
COCCNC(=O)/C(C#N)=C/c1ccc(-c2ccc(OC)cc2[N+](=O)[O-])o1,-1,-13,3,-6,-8,nt
Cc1ccc(CN2CCSc3ccc(C(=O)N4CCOCC4)cc32)cc1,-1,41*,1,4,38,15
SMILES,XBP1 UPR activ,tim10-1 inh,CHOP UPR activ,TIM10 inh,tim23-1 inh,tim10-1 confirm
COc1ccc(S(=O)(=O)N2CCOC2CNC(=O)C(=O)NCCCN2CCOCC2)cc1OC (stereo not drawn),-3,-3,0,7,-12,nt
Nc1nc(Nc2ccccc2)nc2ccccc12,9,42*,3,28,13,38*
CN1CCN(c2ccccc2NC(=O)c2ccc([N+](=O)[O-])o2)CC1,-5,10,2,9,13,nt
CCCCNC(=O)N1CCN(c2ccnc3cc(Cl)ccc23)CC1,1,13,0,2,5,nt
CC(c1ccco1)N(C(=O)c1ccccc1NS(=O)(=O)c1cccc([N+](=O)[O-])c1)c1ccccn1 (stereo not drawn),2,42*,0,40,32,34*
Cc1ccccc1NC1=CC(=O)CC(C)(C)C1,1,14,1,-5,-9,nt
Cc1ccc(C)c(NC(=S)NNC(=O)c2csc(C(C)C)c2)c1,3,40*,1,22,17,34*
COc1cccc(/C=C/C(=O)c2ccc(NC3=NCCCS3)cc2)c1,3,43*,3,38,39,37*
c1ccc2c(c1)nc1n2CCN1CCN1CCCC1,-4,6,-1,12,5,nt
c1ccc(Nc2nc(-c3ccccn3)cs2)cc1,1,46*,4,34,33,23
O=C(NC(=S)Nc1ccccc1Cl)c1ccco1,7,14,5,-1,24,nt
Cc1ccc(SCCN2CCC(C(C)(C)C)CCC2=O)cc1 (stereo not drawn),1,45*,2,21,38,30
Cc1cccc2sc(N(CCCN(C)C)C(=O)c3sc4ccccc4c3Cl)nc12,-1,20,1,16,11,nt
O=C(COC(=O)C12CC3CC(CC(Br)(C3)C1)C2)Nc1cccc(S(=O)(=O)N2CCOCC2)c1,-1,7,0,7,14,nt
Fc1ccc(Oc2nc(-c3ccccc3)nnc2C(F)(F)F)cc1,-4,50*,1,38,47,23
O=C(c1ccccc1)C1CCN(C(=O)C2CCC(=O)N(Cc3ccccc3F)C2)CC1 (stereo not drawn),-4,2,0,7,-6,nt
COc1cccc(C(=O)O/N=C(\N)c2ccccn2)c1,-12,40*,-12,29,33,46*
Cc1cc(C)n(-c2ccn(Cc3ccc(Cl)cc3Cl)c(=O)n2)n1,1,40*,-2,16,43,28
CC(C)(C)[C@@H]1COC(=O)[C@H](Cc2ccc(F)cc2)CC/C=C\C[C@@H](CC(=O)NCCO)C(=O)N1,1,0,0,0,0,nt
CN1C(=O)C(C)(C)c2cc(S(=O)(=O)NCc3ccc(C(=O)NCc4ccco4)cc3)ccc21,0,4,2,13,14,nt
CCCNC(=O)C(Cc1ccc(I)cc1)NC(=O)C1CC1 (stereo not drawn),0,4,-1,1,15,nt
